Assay results published in ChEMBL document CHEMBL1158417, “Phosphonate analogues of cyclopropavir phosphates and their E-isomers. Synthesis and antiviral activity” (Bioorg Med Chem, 2009).

Assays:
[1] = tested on: Human alphaherpesvirus 1; assay: Antiviral activity against Herpes simplex virus type 1 in HFF assessed as inhibition of virus-induced cytopathic effect; format: functional, organism-based
Method in brief: (§1)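 HSV-1 and HSV-2 tested in HFF cultures by inhibition of virus-induced cytopathic effect (CPE); cytotoxicity measured by neutral red uptake.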

[2] = (§2) Cytotoxicity against human replicating KB cells; format: cell-based; conditions: KB cells
Method in brief: (§3)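 Cytotoxicity measured in replicating KB cells, run alongside HSV-1 assays in BSC-1 cells.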

[3] = (§4) Cytotoxicity against MEF; format: cell-based; conditions: mouse, MEF cells
[4] = (§5) Cytotoxicity against HFF by neutral red uptake assay; format: cell-based; conditions: human, HFF cells
Method in brief: (§6)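 HFF cultures; cytotoxicity determined by neutral red uptake.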

[5] = tested on: Murid betaherpesvirus 1; assay: Antiviral activity against Murine cytomegalovirus in MEF by plaque reduction assay; format: functional, organism-based
Method in brief: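 Murine CMV titrated by plaque reduction in mouse embryonic fibroblasts (MEF); EC50 from plaque counts.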

[6] = Cytotoxicity against human CEM cells; format: cell-based; conditions: CCRF-CEM cells
[7] = tested on: Human gammaherpesvirus 4; assay: Antiviral activity against Epstein-Barr virus in human H1 cells by DNA hybridization assay; format: functional, organism-based; conditions: human gammaherpesvirus 4, H1
[8] = tested on: Human alphaherpesvirus 3; assay: Antiviral activity against Varicella zoster virus in HFF assessed as inhibition of virus-induced cytopathic effect; format: functional, organism-based
Method in brief: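 VZV in HFF culture; antiviral activity read by cytopathic effect (CPE) inhibition assay.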

[9] = Cytotoxicity against human Daudi cells; format: cell-based
[10] = tested on: Human alphaherpesvirus 2; assay: Antiviral activity against Herpes simplex virus type 2 in HFF assessed as inhibition of virus-induced cytopathic effect; format: functional, organism-based; method in brief: as §1
[11] = (§7) Cytotoxicity against HFF by visual cytotoxicity assay; format: cell-based; conditions: human, HFF cells
Method in brief: (§8)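 Uninfected HFF cultures scored by visual inspection for cytotoxicity in cells unaffected by virus.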

[12] = tested on: KB; assay: as §2; format: cell-based; conditions: kb; method in brief: as §3
[13] = tested on: Human betaherpesvirus 5; assay: Antiviral activity against Human cytomegalovirus Towne expressing wild type UL97 phosphotransferase by plaque reduction assay; format: functional, organism-based; conditions: Human betaherpesvirus 5, Towne
Method in brief: (§9)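 Plaque reduction with HCMV Towne background strains: wild-type, 2696r (most of UL97 deleted) and E8 (two UL97 point mutations); four drug concentrations, each in duplicate; EC50 read from plaque counts.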

[14] = tested on: MEF; assay: as §4; format: cell-based; conditions: mouse, mef
[15] = tested on: HFF; assay: as §5; format: cell-based; conditions: human, hff; method in brief: as §6
[16] = tested on: Human betaherpesvirus 5; assay: Antiviral activity against Human cytomegalovirus AD169 in HFF by cytopathic effect (CPE) inhibition assay; conditions: Human betaherpesvirus 5, AD169
[17] = tested on: Human betaherpesvirus 5; assay: Antiviral activity against Human cytomegalovirus Towne in HFF by plaque reduction assay; format: functional, organism-based; conditions: Human betaherpesvirus 5, Towne
Method in brief: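 HCMV Towne or AD169 grown in human foreskin fibroblast (HFF) cultures; plaque reduction read-out for EC50; cytotoxicity judged visually in HFF cells not infected by virus.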

[18] = tested on: Human betaherpesvirus 5; assay: Antiviral activity against cyclopropavir-resistant Human cytomegalovirus 2696r expressing most of UL97 phosphotransferase sequence deleted mutant by plaque reduction assay; format: functional, organism-based; conditions: Human betaherpesvirus 5, 2696r; method in brief: as §9
[19] = Cytotoxicity against human Akata cells; format: cell-based
[20] = tested on: Human betaherpesvirus 5; assay: Antiviral activity against drug-resistant Human cytomegalovirus E8 isolate expressing UL97 phosphotransferase with two point mutation in UL97 gene by plaque reduction assay; format: functional, organism-based; conditions: Human betaherpesvirus 5, E8; method in brief: as §9
[21] = tested on: Human gammaherpesvirus 4; assay: Antiviral activity against Epstein-Barr virus in human Akata cells by DNA hybridization assay; format: functional, organism-based; conditions: human gammaherpesvirus 4, Akata
Method in brief: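 EBV replication measured by DNA hybridization assay in Akata cells.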

[22] = tested on: Human alphaherpesvirus 1; assay: Antiviral activity against Herpes simplex virus type 1 in african green monkey BSC1 cells by plaque reduction assay; format: functional, organism-based; conditions: Human alphaherpesvirus 1, BSC-1
Method in brief: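 HSV-1 plaque reduction in BSC-1 cells; cytotoxicity determined in replicating KB cells.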

[23] = tested on: HFF; assay: as §7; format: cell-based; conditions: human, hff; method in brief: as §8
[24] = tested on: Human alphaherpesvirus 1; assay: Antiviral activity against Herpes simplex virus type 1 in african green monkey BSC1 cells by ELISA; format: functional, organism-based; conditions: Human alphaherpesvirus 1, BSC-1
Method in brief: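 HSV-1 in BSC-1 cells, viral antigen measured by ELISA; cytotoxicity determined in replicating KB cells.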

[25] = tested on: Human betaherpesvirus 5; assay: Antiviral activity against Human cytomegalovirus AD169 in HFF by cytopathic effect assay; format: functional, organism-based; conditions: Human betaherpesvirus 5, AD169
Method in brief: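 HCMV strain AD169 grown in human foreskin fibroblast (HFF) cultures; antiviral effect read as inhibition of virus-induced cytopathic effect (CPE).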

[26] = tested on: Human alphaherpesvirus 3; assay: Antiviral activity against Varicella zoster virus in HFF by plaque reduction assay; format: functional, organism-based
Method in brief: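 VZV in HFF culture; antiviral activity measured by plaque reduction assay.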

In the case of `Nc1nc(O)c2ncn(/C=C3/CC34COP(=O)(O)OC4)c2n1` (centres undefined), the EC50 [1] is reported as greater than 301 µM, the CC50 [2] is reported as greater than 100 µM and the CC50 [3] is reported as greater than 301 µM. For the same compound, the CC50 [4] was greater than 301 µM, the EC50 [5] was 7.2 µM and the CC50 [6] was greater than 100 µM. For the same compound, the EC50 [7] was greater than 20 µM, the EC50 [8] was greater than 301 µM and the CC50 [9] was 150 µM. It also gave an EC50 [10] of 242 µM and a CC50 [11] greater than 100 µM.

`Nc1nc2c(ncn2/C=C2/CC23CCP(=O)(O)OC3)c(=O)[nH]1` (centres undefined) showed an EC50 [1] greater than 300 µM, a CC50 [12] greater than 100 µM and an EC50 [13] of 4 µM. For the same compound, the CC50 [14] was greater than 100 µM, the CC50 [15] was greater than 300 µM and the EC50 [5] was 0.4 µM. For the same compound, the EC50 [16] was 11.6 µM, the EC50 [17] was 2.4 µM and the EC50 [18] was 3 µM. The CC50 ([19]; akata) was greater than 100 µM, the EC50 [20] was 4 µM and the EC50 [8] was greater than 300 µM. The EC50 [21] was greater than 100 µM, the EC50 [10] was greater than 300 µM and the EC50 [22] was 40 µM. The CC50 [23] was greater than 100 µM.

`Nc1nc2c(ncn2/C=C2/CC2(CO)CCP(=O)(O)O)c(=O)[nH]1` (centres undefined) gave an EC50 [1] of 59.4 µM, an EC50 [13] of 3.5 µM and an EC50 [24] of 15 µM. For the same compound, the EC50 [5] was 0.13 µM, the EC50 [16] was 2.7 µM and the EC50 [17] was 2.2 µM. The EC50 [18] was 3 µM, the CC50 ([19]; Akata cells) was greater than 100 µM and the EC50 [20] was 3.2 µM. It also gave an EC50 [10] of 76.5 µM and a CC50 [11] greater than 100 µM.

In the case of `Nc1nc2c(ncn2/C=C2\CC23CCP(=O)(O)OC3)c(=O)[nH]1` (centres undefined), the EC50 [16] is reported as greater than 300 µM, the EC50 [17] is reported as greater than 100 µM and the EC50 [21] is reported as greater than 100 µM. The EC50 [22] was 100 µM.

Work on `Nc1nc2c(ncn2/C=C2\CC2(CO)CCP(=O)(O)O)c(=O)[nH]1` (centres undefined) yielded an EC50 [1] greater than 300 µM, a CC50 [15] greater than 300 µM and an EC50 [17] greater than 100 µM. For the same compound, the EC50 [25] was greater than 300 µM, the EC50 [8] was 191 µM and the EC50 [21] was greater than 100 µM. It also gave an EC50 [10] greater than 300 µM and an EC50 [22] of 100 µM.

`Nc1nc2c(ncn2COCCO)c(=O)[nH]1` [ACYCLOVIR] showed an EC50 [1] of 1.3 µM, a CC50 [15] greater than 300 µM and an EC50 [26] of 4.4 µM. It also gave an EC50 [10] of 1.2 µM and an EC50 [22] of 0.3 µM.

`Nc1nc2c(ncn2/C=C2/CC2(CO)CO)c(=O)[nH]1` [FILOCICLOVIR] gave an EC50 [1] greater than 380 µM, a CC50 [2] greater than 100 µM and an EC50 [13] of 0.6 µM. For the same compound, the EC50 [24] was greater than 100 µM, the CC50 [3] was greater than 380 µM and the CC50 [4] was greater than 380 µM. For the same compound, the EC50 [5] was 0.27 µM, the EC50 [17] was 0.46 µM and the EC50 [18] was 28 µM. The CC50 ([19]; Akata cells) was 46 µM, the EC50 [20] was 8 µM and the EC50 [8] was greater than 380 µM. The EC50 [10] was greater than 380 µM and the CC50 [11] was greater than 100 µM.
